Data published in ChEMBL document CHEMBL3272294, “Antiviral activity of some beta-diketones. 1. Aryl alkyl diketones. In vitro activity against both RNA and DNA viruses” (1977).
In brackets after ≈: the same amount, converted by molar mass. Activity calls are given as the source filed them. The calls are words filed in the database; no cut-off is given here.

Tests used:
Equine rhinovirus = test: Antiviral activity against Equine rhinovirus assessed as inhibition of virus-induced cytopathic effect at 33 degC after 48 hrs by two-fold dilution method
Human alphaherpesvirus 1 [1] = test: Antiviral activity against Herpes simplex virus 1 Sheely assessed as inhibition of virus-induced cytopathic effect at 37 degC after 72 hrs by two-fold dilution method; assay type: functional; conditions: Human alphaherpesvirus 1, Sheely
In short: (§1)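 Susceptible monolayers in stationary tubes were infected with 100 tissue culture infective doses and allowed to adsorb for 1 h. Compound was then added in M-199 with 5% inactivated fetal calf serum at 50–0.3 μg/mL in twofold dilutions, four tubes per dilution. Tubes were held at 37 °C and CPE was scored at 48 and 72 h. MIC is the lowest nontoxic level giving complete CPE inhibition, with toxicity read from uninfected parallel tubes.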

Human alphaherpesvirus 2 [2] = test: Antiviral activity against Herpes simplex virus 2 Curtis assessed as inhibition of virus-induced cytopathic effect at 37 degC after 72 hrs by two-fold dilution method; assay type: functional; conditions: Human alphaherpesvirus 2, Curtis
In short: as §1

Human alphaherpesvirus 2 [3] = test: Antiviral activity against Herpes simplex virus 2 assessed as inhibition of virus-induced cytopathic effect at 37 degC after 72 hrs by two-fold dilution method; assay type: functional; conditions: for MIC: Human alphaherpesvirus 2, 72 h
In short: as §1

Human alphaherpesvirus 1 [4] = test: Antiviral activity against Herpes simplex virus 1 assessed as inhibition of virus-induced cytopathic effect at 37 degC after 72 hrs by two-fold dilution method; assay type: functional; conditions: Human alphaherpesvirus 1, 72 h
In short: as §1

[5] = Antiviral activity against Human rhinovirus 17 assessed as inhibition of virus-induced cytopathic effect at 37 degC after 72 hrs by two-fold dilution method; assay type: functional, Human rhinovirus B17; conditions: Rhinovirus B
[6] = system: unidentified influenza virus; test: Antiviral activity against Parainfluenza virus assessed as inhibition of virus-induced cytopathic effect at 37 degC after 72 hrs by two-fold dilution method; assay type: functional
In short: as §1

rhinovirus A2 = test: Antiviral activity against Human rhinovirus 2 assessed as inhibition of virus-induced cytopathic effect at 37 degC after 72 hrs by two-fold dilution method; assay type: functional; conditions: Rhinovirus A
[7] = system: Respiratory syncytial virus; test: Antiviral activity against Respiratory syncytial virus assessed as inhibition of virus-induced cytopathic effect at 37 degC after 72 hrs by two-fold dilution method; assay type: functional; conditions: human respiratory syncytial virus
In short: as §1

Influenza A virus [8] = test: Antiviral activity against Influenza A2 virus Jap 170 infected in ferret trachea assessed as reduction in viral yield at 200 ug/ml after 3 days followed by compound-washout measured after 24 hrs by chick embryo-based hemagglutination titration method relative to control; assay type: functional; set-up: scale not given: the % may be the effect or the level left
rhinovirus B14 = test: Antiviral activity against Human rhinovirus 14 assessed as inhibition of virus-induced cytopathic effect at 37 degC after 72 hrs by two-fold dilution method; assay type: functional; conditions: Rhinovirus B
Influenza A virus [9] = test: Antiviral activity against Influenza A2 virus Jap 170 infected in ferret trachea assessed as reduction in viral yield at 100 ug/ml after 3 days followed by compound-washout measured after 24 hrs by chick embryo-based hemagglutination titration method relative to control; assay type: functional; set-up: scale not given: the % may be the effect or the level left

CCC(=O)C(CCCCCCc1cccc(O)c1)C(=O)CC
MIC (Equine rhinovirus): 6 µg/mL (≈ 19.7 µM)

CCC(=O)C(CCCCCCc1ccc(OC(=O)c2ccccc2C)cc1)C(=O)CC
MIC (Equine rhinovirus): 6 µg/mL (≈ 14.2 µM)

CCC(=O)C(CCCCCCc1ccc(OC(=O)c2ccc(C)cc2)cc1)C(=O)CC
MIC (Equine rhinovirus): 12 µg/mL (≈ 28.4 µM)

CCC(=O)C(CCCCCCc1ccccc1)C(=O)CC
MIC (Equine rhinovirus): 6 µg/mL (≈ 20.8 µM)

CC/C(=C\CCc1ccc2c(c1)OCO2)CCC1CCCC1=O (centres undefined)
MIC (Equine rhinovirus): 6 µg/mL (≈ 19.1 µM)

Nc1ncnc2c1ncn2[C@@H]1O[C@H](CO)[C@@H](O)[C@@H]1O [VIDARABINE]
MIC (Human alphaherpesvirus 1 [1]): 12 µg/mL (≈ 44.9 µM)
MIC (Human alphaherpesvirus 2 [2]): 12 µg/mL (≈ 44.9 µM)

CCC(=O)C(CC/C=C/CCc1cc(OC)c(OCc2ccccc2)c(OC)c1)C(=O)CC
MIC (Equine rhinovirus): 6 µg/mL (≈ 13.3 µM)

CCC(=O)C(CCCCCCc1ccc(O)c(O)c1)C(=O)CC
MIC (Equine rhinovirus): 1.5 µg/mL (≈ 4.68 µM)

CCC(=O)C(CCC(CC)CCCc1ccc2c(c1)OCO2)C(=O)CC (centres undefined)
MIC (Equine rhinovirus): 3 µg/mL (≈ 8.32 µM)

CCC(=O)C(CCCCCCc1ccc(OC)cc1)C(=O)CC
MIC (Equine rhinovirus): 3 µg/mL (≈ 9.42 µM)

CCC(=O)C(CC/C(=C/CCc1ccc(C(=O)OC)cc1)CC)C(=O)CC
MIC (Equine rhinovirus): 25 µg/mL (≈ 67.1 µM)

CCC(=O)C(CCCCCCCCCCc1ccc(O)cc1)C(=O)CC
MIC (Equine rhinovirus): 12 µg/mL (≈ 33.3 µM)
MIC (Human alphaherpesvirus 2 [3]): 12 µg/mL (≈ 33.3 µM)

CCC(=O)C(CCCCCCc1ccc(Cl)cc1O)C(=O)CC
MIC (Equine rhinovirus): 0.7 µg/mL (≈ 2.07 µM)

CCC(=O)C(CCCc1ccc(O)cc1)C(=O)CC
inhibition (Human alphaherpesvirus 2 [3]): inactive

CCCC(=O)C(CC/C(=C/CCc1ccc2c(c1)OCO2)CC)C(=O)OCC (centres undefined)
MIC (Equine rhinovirus): 12 µg/mL (≈ 30.9 µM)

CCC(=O)C(CC/C=C/CCc1ccc(OC(F)(F)F)cc1)C(=O)CC
MIC (Equine rhinovirus): 6 µg/mL (≈ 16.2 µM)

CCC(=O)C(CCCCCCc1ccc(OC(F)(F)F)cc1)C(=O)CC
MIC (Equine rhinovirus): 6 µg/mL (≈ 16.1 µM)

CCC(=O)C(CCCCCCc1ccc(O)cc1)C(=O)CC
MIC (Human alphaherpesvirus 1 [4]): 12 µg/mL (≈ 39.4 µM)
MIC (Equine rhinovirus): 3 µg/mL (≈ 9.85 µM)
MIC (Human alphaherpesvirus 1 [1]): 12 µg/mL (≈ 39.4 µM)
MIC (Human alphaherpesvirus 2 [3]): 12 µg/mL (≈ 39.4 µM)
MIC [5]: 6 µg/mL (≈ 19.7 µM)
MIC [6]: 3 µg/mL (≈ 9.85 µM)
MIC (rhinovirus A2): 3 µg/mL (≈ 9.85 µM)
MIC [7]: 6 µg/mL (≈ 19.7 µM)
Activity (Influenza A virus [8]): 99.9%
MIC (Human alphaherpesvirus 2 [2]): 12 µg/mL (≈ 39.4 µM)
MIC (rhinovirus B14): 6 µg/mL (≈ 19.7 µM)
Activity (Influenza A virus [9]): 94%

CCC(=O)C(CC/C=C/CCc1ccc(NC(C)=O)cc1)C(=O)CC
MIC (Equine rhinovirus): 12 µg/mL (≈ 34.9 µM)

CCC(=O)C(CCCCc1ccc(O)cc1)C(=O)CC
MIC (Equine rhinovirus): 6 µg/mL (≈ 21.7 µM)
MIC (Human alphaherpesvirus 2 [3]): 12 µg/mL (≈ 43.4 µM)

O=c1[nH]c(=O)n([C@H]2C[C@H](O)[C@@H](CO)O2)cc1I [IDOXURIDINE]
MIC (Human alphaherpesvirus 1 [1]): 6 µg/mL (≈ 16.9 µM)
MIC (Human alphaherpesvirus 2 [2]): 6 µg/mL (≈ 16.9 µM)

CCC(=O)C(CC/C(=C/CCc1ccc2c(c1)OCO2)CC)C(C)=O (centres undefined)
MIC (Equine rhinovirus): 12 µg/mL (≈ 34.8 µM)

CCC(=O)C(CC/C(C)=C/CCc1ccc2c(c1)OCO2)C(=O)CC
MIC (Equine rhinovirus): 3 µg/mL (≈ 8.71 µM)

CCC(=O)C(CCCCCc1ccc(O)cc1)C(=O)CC
MIC (Equine rhinovirus): 12 µg/mL (≈ 41.3 µM)
MIC (Human alphaherpesvirus 2 [3]): 12 µg/mL (≈ 41.3 µM)

CCC(=O)C(CC/C(=C/C=C/c1ccc2c(c1)OCO2)CC)C(=O)CC
MIC (Equine rhinovirus): 6 µg/mL (≈ 16.8 µM)

CCC(=O)C(CC/C(=C/CCc1ccc2c(c1)OCO2)CC)C(=O)CC
MIC (Equine rhinovirus): 6 µg/mL (≈ 16.7 µM)

CCC(=O)C(CCCCCCc1ccccc1O)C(=O)CC
MIC (Equine rhinovirus): 6 µg/mL (≈ 19.7 µM)

CCC(=O)C(CCCCCCCCc1ccc(O)cc1)C(=O)CC
MIC (Equine rhinovirus): 3 µg/mL (≈ 9.02 µM)
MIC (Human alphaherpesvirus 2 [3]): 3 µg/mL (≈ 9.02 µM)

CCC(=O)C(CCCCCCc1ccc(OC(C)=O)cc1)C(=O)CC
MIC (Equine rhinovirus): 6 µg/mL (≈ 17.3 µM)

CCC(=O)C(CCCCCCCc1ccc(O)cc1)C(=O)CC
MIC (Equine rhinovirus): 6 µg/mL (≈ 18.8 µM)
MIC (Human alphaherpesvirus 2 [3]): 6 µg/mL (≈ 18.8 µM)

CC/C(=C\CCc1ccc2c(c1)OCO2)CCC(C(C)=O)C(C)=O
MIC (Equine rhinovirus): 6 µg/mL (≈ 18.2 µM)

CCC(=O)C(CCCCCCc1ccc(Cl)cc1OC)C(=O)CC
MIC (Equine rhinovirus): 3 µg/mL (≈ 8.5 µM)

CCOC(=O)C(CC/C(=C/CCc1ccc2c(c1)OCO2)CC)C(C)=O (centres undefined)
MIC (Equine rhinovirus): 6 µg/mL (≈ 16.6 µM)

CCC(=O)C(CCCCCCc1ccc(OC(=O)c2cc(OC)c(OC)c(OC)c2)cc1)C(=O)CC
MIC (Equine rhinovirus): 6 µg/mL (≈ 12 µM)

Nc1ccn([C@@H]2O[C@H](CO)[C@@H](O)[C@@H]2O)c(=O)n1 [CYTARABINE]
MIC (Human alphaherpesvirus 1 [1]): < 3 µg/mL
MIC (Human alphaherpesvirus 2 [2]): < 3 µg/mL

CCC(=O)C(CCCCCCc1ccc(OC(=O)c2cccc(C)c2)cc1)C(=O)CC
MIC (Equine rhinovirus): 3 µg/mL (≈ 7.1 µM)

CCC(=O)C(CCCCCCc1ccccc1OC)C(=O)CC
MIC (Equine rhinovirus): 12 µg/mL (≈ 37.7 µM)

CCC(=O)C(CCCCCCc1ccc(Cl)cc1Cl)C(=O)CC
MIC (Equine rhinovirus): 3 µg/mL (≈ 8.4 µM)

CCC(=O)C(CCCCCCc1ccc(Cl)cc1)C(=O)CC
MIC (Equine rhinovirus): 1.5 µg/mL (≈ 4.65 µM)

CCC(=O)C(CCCCCCCCCc1ccc(O)cc1)C(=O)CC
MIC (Human alphaherpesvirus 2 [3]): 6 µg/mL (≈ 17.3 µM)

CCC(=O)C(CCCCCCc1ccc(OC(=O)c2cccc(OC)c2)cc1)C(=O)CC
MIC (Equine rhinovirus): 3 µg/mL (≈ 6.84 µM)

CCC(=O)C(CC/C=C/CCc1ccc(OCc2ccccc2)cc1)C(=O)CC
MIC (Equine rhinovirus): 3 µg/mL (≈ 7.64 µM)

CCC(=O)C(CC/C=C/CCc1ccc2c(c1)OCO2)C(=O)CC
MIC (Equine rhinovirus): 3 µg/mL (≈ 9.08 µM)

CCC(=O)C(CCCCCCc1ccc2c(c1)OCO2)C(=O)CC
MIC (Equine rhinovirus): 6 µg/mL (≈ 18 µM)

CCC(=O)C(CCCCCCc1ccc(C)cc1)C(=O)CC
MIC (Equine rhinovirus): 6 µg/mL (≈ 19.8 µM)
